Source: PubChem BioAssay (several laboratories)
A selection: hits, their analogues and other compounds. The true share with any hit is near 4.8%.
SKKanGAS inh = inhibitors of SKKanGAS S. pyogenes growth in kanamycin (SK-promoter or general growth effect). BacTiter-Glo, 6 h. inhibition, % at 7.5 µM. actives 1.3% (n = 300,000). AID 1662;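 active = mean replicate score, as percent of positive control median, at least 50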;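 also: strain carries kanamycin resistance gene driven by streptokinase promoter and grows in 40 µg/ml kanamycin; loss of luminescence reflects streptokinase promoter inhibition or plain growth inhibition; 0% = median of DMSO wells and 100% = positive control at its reference dose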
Mdm2-MdmX inh = inhibitors of human Mdm2/MdmX interaction; SaOS-2 split-luciferase Mdm2/MdmX complementation, luminescence; O15151+Q00987; inhibition, % at 8 µM; AID 485346; actives 3% (n = 330,000);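 active = inhibition of at least 50% at 8 µM in the primary screen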
CSC inhib = blocks cancer stem cells | cancer stem cell-like cells viability, luminescence | inhibition, % at 7.5 µM | actives 1.1% (n = 300,000); in the data active = inhibition above about 75%; tested in HMLE shEcad cells
Beta cell apopt = blocks beta cell apoptosis. protection from apoptosis, % (test concentration not listed). actives 0.8% (n = 300,000). INS-1E cytokine-induced death, ATP luminescence, 48 h; percent of positive-control rescue, neutral wells zero;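 active = Every replicate reaches about 75%, or at least half do and their mean reaches it too, limit read from the data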;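 also: 0% = cytokine-treated negative control wells and 100% = positive control rescue; higher means more ATP so stronger rescue from cytokine killing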
UPR XBP1 act = adaptive UPR (XBP1) activation; activation, % at 20 µM; actives 0.33% (n = 330,000); CHO-XBP1 luciferase reporter, IRE1-XBP1 UPR activation, luminescence; percent of tunicamycin response, DMSO as zero;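 active = versus positive control, 20 µM dose yields 30% or more activation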;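 also: 100% = tunicamycin at 10 µg/mL and 0% = DMSO only wells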
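Material: CHO cell line with stable XBP1 luciferase reporter; buffer or medium: F12 medium containing 10% fetal bovine serum; compound: single point, 20 µM final compound, 1% DMSO; incubation: 6 h treatment, 37 °C; measured by: glow luminescence from Steady-Glo reagent; evaluation: activation, % of tunicamycin; control set: tunicamycin high, DMSO low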
CHOP UPR activ = apoptotic UPR (CHOP) activation; AID 449763; activation, % at 10 µM; actives 0.34% (n = 330,000); CHO-CHOP luciferase reporter, luminescence; percent of tunicamycin response over DMSO baseline;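 active = at 10 µM dose, activation of 40% or more, normalized to positive control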;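 also: 100% = tunicamycin at 10 µg/mL and 0% = DMSO alone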
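Test system: CHO-CHOP cells, stable luciferase reporter of PERK-eIF2a-CHOP signalling | Quantity: 500 CHO-CHOP cells per well | Buffer or medium: F12 plus 10% serum | Compound dosing: 10 µM single point, 0.5% DMSO | Schedule: 6 h compound treatment, 37 °C | Signal: Luciferase luminescence | Control set: Tunicamycin high control, DMSO low control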
* = called active by the depositor; . = not tested or not shown.

SMILES	SKKanGAS inh	Mdm2-MdmX inh	CSC inhib	Beta cell apopt	UPR XBP1 act	CHOP UPR activ
O=C(Nc1ncc(Cc2ccccc2)s1)c1cccs1	66*	-104	50	-4	1	4
COc1ccc(-c2cc(C(F)(F)F)nc(N3CCN(C)CC3)n2)cc1	0	4	3	.	2	2
O=C1/C(=C/c2cccnc2)CCC/C1=C\c1cccnc1	.	.	103*	100*	.	.
COc1cccc(/C=N/Nc2snc(SC)c2C#N)c1O	27	44	56	101*	1	10
COc1ccc(O)c(C(=O)CC(=O)c2ccccc2)c1	8	-181	3	0	-10	0
CC(=O)OCCCNc1cc(Sc2ccc(Cl)cc2)c2nonc2c1[N+](=O)[O-]	-2	.	81*	-1	.	.
CC(C)CC(c1nnnn1Cc1ccco1)N1CCN(c2cccc(Cl)c2)CC1 (stereo not given)	14	30	110*	19	0	1
CCCc1cc(=O)[nH]c(SCC(=O)N(CCOC)c2c(N)n(Cc3ccccc3)c(=O)[nH]c2=O)n1	25	27	-4	-1	-3	-1
Cc1cc(Nc2nc(Cl)c(Cl)cc2Cl)n(-c2ccccc2)n1	-5	34	99*	-7	-1	3
COc1ccc(-c2cc(C(=O)Nc3sc4c(c3C#N)CCCC4)c3ccccc3n2)cc1	.	.	18	-2	.	.
O=C1CN(C(=O)c2ccccc2)c2ccccc2N1	4	-7	9	-7	-1	-2
C/C(CC(=O)Nc1ccc(Cl)c(C(F)(F)F)c1)=N\NC(=O)c1ccccc1O	104*	44	-12	23	1	1
O=C1C=C(Nc2ccccc2)C(=O)c2ccccc21	12	-70	52	84*	3	3
CCCn1nnnc1NC(=O)c1ccc2ccccc2c1	90*	16	27	-6	-2	1
COC(=O)c1cc(NC(=S)NC(=O)c2ccccc2)ccc1N1CCOCC1	-2	29	-14	2	-1	1
Cc1ccc(NC(=S)N(Cc2ccc(Br)cc2)Cc2ccc(C(=O)O)cc2)cc1C	53*	-26	4	0	-3	-1
Cc1nc(C)c(C(=O)OCC(=O)NCCc2ccc(F)cc2)s1	.	19	.	.	-1	1
O=C(O)c1ccc(NC(=O)c2cccc(S(=O)(=O)Nc3ccc(C(=O)O)cc3)c2)cc1	-8	15	-8	1	-4	0
CC(Sc1nnc(C(C)Oc2ccccc2F)o1)C(=O)NCc1ccc2c(c1)OCO2 (stereo not given)	.	-21	.	0	0	0
CCOC(=O)C1CCCN(CC(=O)N(C)c2c(N)n(Cc3ccccc3)c(=O)[nH]c2=O)C1 (stereo not given)	.	4	-4	3	0	0
O=c1[nH]c(CSc2ncnc3sccc23)nc2ccccc12	67*	5	5	-5	4	1
CC(C)(C)c1cc(CSC(=S)NC2CCS(=O)(=O)C2)c(Br)c(C(C)(C)C)c1 (stereo not given)	96*	18	97*	-40	-5	10
CCCS(=O)(=O)c1nc(S(=O)(=O)c2ccc(C)cc2)c(NCCCN2CCCC2=O)s1	-4	-15	-13	-8	-2	-2
c1ccc(-c2c3ccccc3nc3[nH]c4ccccc4c23)cc1	96*	29	79*	3	1	-1
O=C1c2cccc3c([N+](=O)[O-])ccc(c23)C(=O)N1O	79*	7	29	43	22	-3
Cc1ccc2c(c1)c(C1=c3ccccc3=NC1=O)c(O)n2C	-10	16	72	-3	-11	28
